Results on two compounds are retold here after ChEMBL document CHEMBL4359895, “Discovery and biological evaluation of darolutamide derivatives as inhibitors and down-regulators of wild-type AR and the mutants” (Eur J Med Chem, 2019).

What is called AUC(0-t) is exposure summed from dosing to a finite time, without extrapolation to infinity. Lower therefore signals low exposure. In general, Cmax refers to the highest concentration seen after dosing. For orientation: IC50 means the concentration needed to halve the response being measured. As a reminder, the half-life is the time in which the quantity being followed falls by half. Read a low half-life as fast loss.

Activity calls are given as the source filed them. No cut-off for these calls is given here.

Series [1] can be described thus: AUC (0 to t) in Sprague-Dawley rat 30 mg/kg, po measured up to 24 hrs by LC-MS/MS analysis. Type of series: ADME, organism-based. Set-up: dose 30 mg/kg, time < 24 hr, route oral. The conditions noted are these: in vivo. Summed up: (§1)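 Rats dosed orally at 30 mg/kg, compound formulated in 10% DMA / 90% PEG200. Plasma levels followed over time to build concentration-time curves, from which T1/2, Tmax, Cmax and AUC were derived.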

Series [2] deals with CWR22R. The series is described as follows: Inhibition of AR splice variant 7 mutant gene expression in human 22Rv1 cells at 10 to 40 uM incubated for 24 hrs by qRT-PCR analysis. It is filed as functional, cell-based. Put shortly: (§2)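 LNCaP, VCaP and 22Rv1 cells treated with DMSO or compounds for 24 h. AR-full and AR-V7 mRNA measured by qRT-PCR and normalised to GAPDH. Mean ± SD, n = 3, compared with DMSO by two-tailed t test.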
Background: Quantitative PCR measures a nucleic acid by following its amplification.

Series [3] has as its system CWR22R. Description: Inhibition of AR mRNA level in human 22Rv1 cells at 10 to 40 uM incubated for 24 hrs by qRT-PCR analysis. Type of series: functional, cell-based. Put shortly:
as §2

Series [4] in a line: Stability of compound in nutrient medium with fetal bovine serum and antibiotic incubated for 6 days by HPLC analysis. The conditions noted are these: 144 h.
Series [5] relates to VCaP. Description: Inhibition of AR splice variant 7 mutant expression in human VCaP cells at 10 to 40 uM incubated for 24 hrs by Western blot analysis analysis. Type of series: functional, cell-based. Summed up: (§3)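 LNCaP, VCaP and 22Rv1 cells grown in medium with 10% (v/v) FBS. Treated with compounds or DMSO for 24 h. AR-full and AR splice-variant protein then assessed by western blot.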
In general terms: In western blotting, separated proteins are transferred to a membrane and probed.

Series [6] relates to LNCaP. The series is described as follows: Inhibition of AR splice variant 7 mutant gene expression in human LNCAP cells at 5 to 30 uM incubated for 24 hrs by qRT-PCR analysis. Type of series: functional, cell-based. Summed up:
as §2

In series [7] the test system is LNCaP. The series is described as follows: Inhibition of AR mRNA level in human LNCAP cells at 5 to 30 uM incubated for 24 hrs by qRT-PCR analysis. It is filed as functional, cell-based. Put shortly: as §2
A short description of series [8]: Toxicity in BALB/c mouse xenografted with castration-resistant human VCaP cells assessed as weight loss at 30 to 60 mg/kg, po administered for 40 days. It is filed as organism-based. Particulars: in vivo, 960 h. Summed up: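 Castration-resistant VCaP xenografts in male BALB/c nude mice. Animals treated once daily for 40 days, with a vehicle group included.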
For orientation: Xenograft models place foreign cells or tissue in a host animal.

Series [9] concerns VCaP. The series is described as follows: Inhibition of AR splice variant 7 mutant expression in human VCaP cells at 10 to 30 uM incubated for 24 hrs by Western blot analysis analysis. Type of series: functional, cell-based. Put shortly:
as §3

A short description of series [10]: Plasma concentration in Sprague-Dawley rat 30 mg/kg, po measured up to 24 hrs by LC-MS/MS analysis. Type of series: ADME, organism-based. Summed up:
as §1

Series [11] has as its system VCaP. Description: Antitumor activity against castration-resistant human VCaP cells xenografted in BALB/c mouse assessed as tumor growth inhibition at 30 mg/kg, po administered for 40 days. It is filed as functional. Particulars: 960 h, read-out: TGI. Summed up: (§4)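 Castration-resistant VCaP xenografts grown in male BALB/c nude mice. Animals dosed once daily for 40 days alongside a vehicle group. Tumor volume tracked over time, with tumor weights taken at end. Reported as tumor growth inhibition, mean ± SEM, N = 8-9 per group.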

Series [12] deals with LNCaP. Description: Induction of androgen receptor splice variant 7 mutant degradation in human LNCAP cells at 30 uM incubated upto 26 hrs in presence of bortezomib by Western blot analysis. It is filed as functional, cell-based.
Series [13] relates to LNCaP. The series is described as follows: Antiproliferative activity against human LNCAP expressing AR assessed as reduction in cell viability incubated for 6 days by CCK-8 assay. Type of series: functional, cell-based. Particulars: 144 h. Put shortly:
(§5)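 Cell proliferation assay run on LNCaP/AR, VCaP, 22Rv1, PC-3 and L-02 cells, with PC-3 and L-02 serving as AR-independent toxicity controls. IC50 fitted in GraphPad Prism 5 as the mean of at least two experiments, each in duplicate. Deviations under 35%.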

Series [14] concerns LNCaP. Description: Inhibition of AR protein expression in human LNCAP cells at 5 to 30 uM incubated for 24 hrs by Western blot analysis. Type of series: functional, cell-based. Summed up: as §3
In series [15] the test system is CWR22R. The series is described as follows: Inhibition of AR splice variant 7 mutant expression in human 22Rv1 cells at 10 to 40 uM incubated for 24 hrs by Western blot analysis analysis. It is filed as functional, cell-based. Put shortly:
as §3

Series [16] concerns CWR22R. Description: Inhibition of AR protein expression in human 22Rv1 cells at 10 to 40 uM incubated for 24 hrs by Western blot analysis. Type of series: functional, cell-based. Summed up: as §3
Series [17] concerns LNCaP. Description: Induction of androgen receptor splice variant 7 mutant degradation in human LNCAP cells at 30 uM incubated upto 26 hrs in presence of bortezomib/MG132 by Western blot analysis. Type of series: functional, cell-based.
The test system of the next series is PC-3. The series is described as follows: Cytotoxicity against human PC3 assessed as reduction in cell viability incubated for 6 days by CCK-8 assay. Type of series: cell-based. The conditions noted are these: PC-3, 144 h. Summed up:
as §5

Series [18] concerns VCaP. Description: Antiproliferative activity against human VCaP expressing AR assessed as reduction in cell viability incubated for 6 days by CCK-8 assay. It is filed as functional, cell-based. Particulars: 144 h. Put shortly: as §5
Series [19] is described as follows: Half life in Sprague-Dawley rat 30 mg/kg, po measured up to 24 hrs by LC-MS/MS analysis. Type of series: ADME, organism-based. The conditions noted are these: in vivo. Summed up: as §1
For a further series, the system named is L02. The series is described as follows: Cytotoxicity against human L02 assessed as reduction in cell viability incubated for 6 days by CCK-8 assay. It is filed as cell-based. Particulars: L02, 144 h. Summed up: as §5
The test system of series [20] is VCaP. Description: Inhibition of AR mRNA level in human VCaP cells at 10 to 40 uM incubated for 24 hrs by qRT-PCR analysis. It is filed as functional, cell-based. Put shortly: as §2
Series [21] deals with LNCaP. The series is described as follows: Inhibition of AR splice variant 7 mutant expression in human LNCAP cells at 5 to 30 uM incubated for 24 hrs by Western blot analysis analysis. Type of series: functional, cell-based. Put shortly: as §3
For series [22], the system named is VCaP. The series is described as follows: Antitumor activity against castration-resistant human VCaP cells xenografted in BALB/c mouse assessed as tumor growth inhibition at 60 mg/kg, po administered for 40 days. It is filed as functional. Particulars: 960 h, read-out: TGI. Put shortly: as §4
For series [23], the system named is LNCaP. The series is described as follows: Inhibition of AR splice variant 7 mutant expression in human LNCAP cells at 5 to 20 uM incubated for 24 hrs by Western blot analysis analysis. It is filed as functional, cell-based. Put shortly: as §3
Series [24] relates to CWR22R. The series is described as follows: Inhibition of AR splice variant 7 mutant gene expression in human 22Rv1 cells at 10 to 30 uM incubated for 24 hrs by qRT-PCR analysis. Type of series: functional, cell-based. Summed up:
as §2

In series [25] the test system is LNCaP. The series is described as follows: Inhibition of AR mRNA level in human LNCAP cells at 5 to 20 uM incubated for 24 hrs by qRT-PCR analysis. Type of series: functional, cell-based. Summed up: as §2
In series [26] the test system is CWR22R. Description: Inhibition of AR mRNA level in human 22Rv1 cells at 10 to 30 uM incubated for 24 hrs by qRT-PCR analysis. Type of series: functional, cell-based. Summed up:
as §2

The subject of series [27] is LNCaP. Description: Inhibition of AR protein expression in human LNCAP cells at 5 to 20 uM incubated for 24 hrs by Western blot analysis. Type of series: functional, cell-based. Put shortly: as §3
In series [28] the test system is VCaP. The series is described as follows: Inhibition of AR mRNA level in human VCaP cells at 10 to 30 uM incubated for 24 hrs by qRT-PCR analysis. Type of series: functional, cell-based. Summed up:
as §2

The test system of series [29] is VCaP. Description: Inhibition of AR splice variant 7 mutant gene expression in human VCaP cells at 10 to 30 uM incubated for 24 hrs by qRT-PCR analysis. Type of series: functional, cell-based. Put shortly: as §2
Series [30] has as its system CWR22R. The series is described as follows: Inhibition of AR splice variant 7 mutant expression in human 22Rv1 cells at 10 to 30 uM incubated for 24 hrs by Western blot analysis analysis. It is filed as functional, cell-based. Summed up:
as §3

In series [31] the test system is LNCaP. The series is described as follows: Inhibition of AR splice variant 7 mutant gene expression in human LNCAP cells at 5 to 20 uM incubated for 24 hrs by qRT-PCR analysis. Type of series: functional, cell-based. Summed up: as §2
Series [32] deals with CWR22R. The series is described as follows: Inhibition of AR protein expression in human 22Rv1 cells at 10 to 30 uM incubated for 24 hrs by Western blot analysis. Type of series: functional, cell-based. Put shortly: as §3

As for `C[C@@H](Cn1ccc(-c2ccc(C#N)c(Cl)c2)n1)Nc1ncnc2nc[nH]c12`, the AUC(0-t) at 24 h in series [1] turned out to be 7280 ng·h/mL. Also, the inhibition entry in the series on CWR22R [2], in the series with CWR22R [3], with VCaP [5], with LNCaP [6], in the series on LNCaP [7] and with VCaP [9] was “Active” each time. In addition, the inhibition result with LNCaP [14], with CWR22R [15], in the series with CWR22R [16], in the series on VCaP [20] and in the series with LNCaP [21] was “Active” in each case. In series [4], the Stability result is “Stable”. Besides, the Activity result in series [8] is listed as “Non-Toxic”. In addition, in series [10], the Cmax came to 2650 ng/mL. Also, the inhibition in vivo at 30 mg/kg in the series with VCaP [11] came to 64.7%. Also, the outcome with LNCaP [12] and with LNCaP [17] was inactive. For the same compound, the IC50 in the series on LNCaP [13] came out at 0.96 µM; in the series with PC-3, 14.1 µM; in the series with VCaP [18] it was 0.64 µM; in the series with L02, 27.9 µM. For the same compound, the half-life in [19] was 1.79 h. For the same compound, in the series with VCaP [22], the inhibition in vivo at 60 mg/kg was determined as 77.8%.
In the case of `C[C@@H](Cn1ccc(-c2ccc(C#N)c(Cl)c2)n1)Nc1cccc2ncccc12`, the inhibition result in the series with LNCaP [23], in the series on CWR22R [24], in the series with LNCaP [25], in the series with CWR22R [26], with LNCaP [27] and in the series on VCaP [28] was “Active” throughout. The inhibition entry in the series with VCaP [9], in the series on VCaP [29], in the series on CWR22R [30], with LNCaP [31] and in the series on CWR22R [32] was “Active” throughout. The Stability result in series [4] is “Stable”. In addition, the IC50 is 1.08 µM with LNCaP [13], 7.96 µM in the series with PC-3, 0.73 µM with VCaP [18] and 16.6 µM in the series on L02.
